# Columns and labels:
# Format in all cases: toxicity, cell-based
# U2OS [1] = experiment: Multiplex assay against U2OS; settings: human
# Summary of the method: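 Live cells carried four stains from seeding: Hoechst33342, BioTracker Green Microtubule Cytoskeleton Dye, MitoTracker Red and Annexin V Alexa Fluor 680. They were imaged on a CQ1 microscope at 37°C and 5% CO2 after compound addition. Using CellPathfinder machine-learning gating, cells were split into Hoechst high-intensity objects or normal cells, normal cells into healthy, pyknosed or fragmented nuclei, and pyknosed cells into mitotic or apoptotic; tubulin, mitochondrial-mass and membrane-permeability phenotypes are per cents of healthy-nucleus cells.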
# HEK-293T = experiment: Incucyte cell viability with HEK293T; settings: human, 10 µM, compound concentration 10 uM; note: filed as whole numbers so only -1 and 0 and 1 occur
# Fibroblast = experiment: Incucyte cell viability with human fibroblast; settings: 10 µM, compound concentration 10 uM; note: filed as whole numbers so only -1 and 0 and 1 occur
# U2OS [2] = experiment: Incucyte cell viability with U2OS; settings: human, 10 µM, compound concentration 10 uM; note: filed as whole numbers so only -1 and 0 and 1 occur
# [3] = 12 h, 1 µM, compound concentration 1 uM, replicate 1
# [4] = 12 h, 1 µM, compound concentration 1 uM, replicate 2
# [5] = 12 h, 10 µM, compound concentration 10 uM, replicate 1
# [6] = 12 h, 10 µM, compound concentration 10 uM, replicate 2
# [7] = 24 h, 1 µM, compound concentration 1 uM, replicate 1
# [8] = 24 h, 1 µM, compound concentration 1 uM, replicate 2
# [9] = 24 h, 10 µM, compound concentration 10 uM, replicate 1
# [10] = 24 h, 10 µM, compound concentration 10 uM, replicate 2
# [11] = 48 h, 1 µM, compound concentration 1 uM, replicate 1
# [12] = 48 h, 1 µM, compound concentration 1 uM, replicate 2
# [13] = 48 h, 10 µM, compound concentration 10 uM, replicate 1
# [14] = 48 h, 10 µM, compound concentration 10 uM, replicate 2
# [15] = 0 h, replicate number 1, timepoint 0 hours
structure (smiles),measurement,setting,value
CNc1oc(-c2cccc3ccccc23)nc1C#N,Population Apoptotic (%),U2OS [1]; [3],36%
same,Population Fragmented Nuclei (%),U2OS [1]; [3],22%
same,Population Healthy Nuclei (%),U2OS [1]; [3],67%
same,Population Hoechst High Intensity Objects (%),U2OS [1]; [3],16%
same,Population Membrane Permeable-Phenotype (%),U2OS [1]; [3],10%
same,Population Mitochondria Different-Phenotype (%),U2OS [1]; [3],9%
same,Population Mitotic Cells (%),U2OS [1]; [3],63%
same,Population Normal (%),U2OS [1]; [3],83%
same,Population Pyknosed Nuclei (%),U2OS [1]; [3],10%
same,Population Tubulin-Different-Phenotype (%),U2OS [1]; [3],8%
same,Total Cell Count,U2OS [1]; [3],113
same,Population Apoptotic (%),U2OS [1]; [4],0%
same,Population Fragmented Nuclei (%),U2OS [1]; [4],29%
same,Population Hoechst High Intensity Objects (%),U2OS [1]; [4],15%
same,Population Membrane Permeable-Phenotype (%),U2OS [1]; [4],3%
same,Population Mitochondria Different-Phenotype (%),U2OS [1]; [4],11%
same,Population Mitotic Cells (%),U2OS [1]; [4],100%
same,Population Normal (%),U2OS [1]; [4],84%
same,Population Pyknosed Nuclei (%),U2OS [1]; [4],2%
same,Population Tubulin-Different-Phenotype (%),U2OS [1]; [4],7%
same,Total Cell Count,U2OS [1]; [4],100
same,Population Apoptotic (%),U2OS [1]; [5],86%
same,Population Fragmented Nuclei (%),U2OS [1]; [5],49%
same,Population Healthy Nuclei (%),U2OS [1]; [5],18%
same,Population Hoechst High Intensity Objects (%),U2OS [1]; [5],44%
same,Population Membrane Permeable-Phenotype (%),U2OS [1]; [5],3%
same,Population Mitochondria Different-Phenotype (%),U2OS [1]; [5],11%
same,Population Mitotic Cells (%),U2OS [1]; [5],13%
same,Population Normal (%),U2OS [1]; [5],55%
same,Population Pyknosed Nuclei (%),U2OS [1]; [5],32%
same,Population Tubulin-Different-Phenotype (%),U2OS [1]; [5],15%
same,Total Cell Count,U2OS [1]; [5],259
same,Population Apoptotic (%),U2OS [1]; [6],80%
same,Population Fragmented Nuclei (%),U2OS [1]; [6],55%
same,Population Healthy Nuclei (%),U2OS [1]; [6],16%
same,Population Hoechst High Intensity Objects (%),U2OS [1]; [6],46%
same,Population Membrane Permeable-Phenotype (%),U2OS [1]; [6],1%
same,Population Mitochondria Different-Phenotype (%),U2OS [1]; [6],3%
same,Population Mitotic Cells (%),U2OS [1]; [6],19%
same,Population Normal (%),U2OS [1]; [6],53%
same,Population Pyknosed Nuclei (%),U2OS [1]; [6],28%
same,Population Tubulin-Different-Phenotype (%),U2OS [1]; [6],24%
same,Total Cell Count,U2OS [1]; [6],92
same,Population Apoptotic (%),U2OS [1]; [7],53%
same,Population Fragmented Nuclei (%),U2OS [1]; [7],18%
same,Population Healthy Nuclei (%),U2OS [1]; [7],75%
same,Population Hoechst High Intensity Objects (%),U2OS [1]; [7],17%
same,Population Membrane Permeable-Phenotype (%),U2OS [1]; [7],2%
same,Population Mitochondria Different-Phenotype (%),U2OS [1]; [7],3%
same,Population Mitotic Cells (%),U2OS [1]; [7],46%
same,Population Normal (%),U2OS [1]; [7],82%
same,Population Pyknosed Nuclei (%),U2OS [1]; [7],5%
same,Population Tubulin-Different-Phenotype (%),U2OS [1]; [7],6%
same,Total Cell Count,U2OS [1]; [7],119
same,Population Apoptotic (%),U2OS [1]; [8],25%
same,Population Fragmented Nuclei (%),U2OS [1]; [8],28%
same,Population Healthy Nuclei (%),U2OS [1]; [8],67%
same,Population Hoechst High Intensity Objects (%),U2OS [1]; [8],6%
same,Population Membrane Permeable-Phenotype (%),U2OS [1]; [8],1%
same,Population Mitochondria Different-Phenotype (%),U2OS [1]; [8],10%
same,Population Mitotic Cells (%),U2OS [1]; [8],75%
same,Population Normal (%),U2OS [1]; [8],93%
same,Population Pyknosed Nuclei (%),U2OS [1]; [8],3%
same,Population Tubulin-Different-Phenotype (%),U2OS [1]; [8],21%
same,Total Cell Count,U2OS [1]; [8],113
same,Population Apoptotic (%),U2OS [1]; [9],86%
same,Population Fragmented Nuclei (%),U2OS [1]; [9],50%
same,Population Healthy Nuclei (%),U2OS [1]; [9],17%
same,Population Hoechst High Intensity Objects (%),U2OS [1]; [9],43%
same,Population Membrane Permeable-Phenotype (%),U2OS [1]; [9],3%
same,Population Mitochondria Different-Phenotype (%),U2OS [1]; [9],15%
same,Population Mitotic Cells (%),U2OS [1]; [9],13%
same,Population Normal (%),U2OS [1]; [9],56%
same,Population Pyknosed Nuclei (%),U2OS [1]; [9],32%
same,Population Tubulin-Different-Phenotype (%),U2OS [1]; [9],14%
same,Total Cell Count,U2OS [1]; [9],352
same,Population Apoptotic (%),U2OS [1]; [10],81%
same,Population Fragmented Nuclei (%),U2OS [1]; [10],57%
same,Population Healthy Nuclei (%),U2OS [1]; [10],16%
same,Population Hoechst High Intensity Objects (%),U2OS [1]; [10],44%
same,Population Mitochondria Different-Phenotype (%),U2OS [1]; [10],3%
same,Population Mitotic Cells (%),U2OS [1]; [10],18%
same,Population Normal (%),U2OS [1]; [10],55%
same,Population Pyknosed Nuclei (%),U2OS [1]; [10],25%
same,Population Tubulin-Different-Phenotype (%),U2OS [1]; [10],26%
same,Total Cell Count,U2OS [1]; [10],116
same,Population Apoptotic (%),U2OS [1]; [11],56%
same,Population Fragmented Nuclei (%),U2OS [1]; [11],16%
same,Population Healthy Nuclei (%),U2OS [1]; [11],79%
same,Population Hoechst High Intensity Objects (%),U2OS [1]; [11],14%
same,Population Mitochondria Different-Phenotype (%),U2OS [1]; [11],7%
same,Population Mitotic Cells (%),U2OS [1]; [11],43%
same,Population Normal (%),U2OS [1]; [11],85%
same,Population Pyknosed Nuclei (%),U2OS [1]; [11],3%
same,Population Tubulin-Different-Phenotype (%),U2OS [1]; [11],8%
same,Total Cell Count,U2OS [1]; [11],243
same,Population Apoptotic (%),U2OS [1]; [12],0%
same,Population Fragmented Nuclei (%),U2OS [1]; [12],29%
same,Population Healthy Nuclei (%),U2OS [1]; [12],68%
same,Population Hoechst High Intensity Objects (%),U2OS [1]; [12],10%
same,Population Membrane Permeable-Phenotype (%),U2OS [1]; [12],1%
same,Population Mitochondria Different-Phenotype (%),U2OS [1]; [12],8%
same,Population Mitotic Cells (%),U2OS [1]; [12],100%
same,Population Normal (%),U2OS [1]; [12],89%
same,Population Pyknosed Nuclei (%),U2OS [1]; [12],2%
same,Population Tubulin-Different-Phenotype (%),U2OS [1]; [12],19%
same,Total Cell Count,U2OS [1]; [12],155
same,Population Apoptotic (%),U2OS [1]; [13],87%
same,Population Fragmented Nuclei (%),U2OS [1]; [13],53%
same,Population Healthy Nuclei (%),U2OS [1]; [13],18%
same,Population Hoechst High Intensity Objects (%),U2OS [1]; [13],43%
same,Population Membrane Permeable-Phenotype (%),U2OS [1]; [13],3%
same,Population Mitochondria Different-Phenotype (%),U2OS [1]; [13],12%
same,Population Mitotic Cells (%),U2OS [1]; [13],12%
same,Population Normal (%),U2OS [1]; [13],56%
same,Population Pyknosed Nuclei (%),U2OS [1]; [13],27%
same,Population Tubulin-Different-Phenotype (%),U2OS [1]; [13],17%
same,Total Cell Count,U2OS [1]; [13],525
same,Population Apoptotic (%),U2OS [1]; [14],81%
same,Population Fragmented Nuclei (%),U2OS [1]; [14],57%
same,Population Healthy Nuclei (%),U2OS [1]; [14],14%
same,Population Mitochondria Different-Phenotype (%),U2OS [1]; [14],5%
same,Population Mitotic Cells (%),U2OS [1]; [14],18%
same,Population Tubulin-Different-Phenotype (%),U2OS [1]; [14],26%
same,Total Cell Count,U2OS [1]; [14],168
same,Growth Rate,HEK-293T; [15],0
same,Growth Rate,"HEK-293T; 12 h, replicate number 1, timepoint 12 hours",1
same,Growth Rate,"HEK-293T; 18 h, replicate number 1, timepoint 18 hours",1
same,Growth Rate,"HEK-293T; 24 h, replicate number 1, timepoint 24 hours",1
same,Growth Rate,Fibroblast; [15],0
same,Growth Rate,"Fibroblast; 6 h, replicate number 2, timepoint 6 hours",1
same,Growth Rate,U2OS [2]; [15],0
same,Growth Rate,"U2OS [2]; 18 h, replicate number 2, timepoint 18 hours",1
same,Growth Rate,"U2OS [2]; 24 h, replicate number 2, timepoint 24 hours",1

# Source: ChEMBL document CHEMBL4689842, “EUbOPEN Chemogenomics Library wave 1” (2021)
